The results in this text go back to ChEMBL document CHEMBL1134320, “Structure of protein tyrosine phosphatase 1B in complex with inhibitors bearing two phosphotyrosine mimetics” (J Med Chem, 2001).

Test [1] addresses T1, Tyrosine-protein phosphatase non-receptor type 4 (Homo sapiens) (UniProt P29074).
T1 sequence (whole entry): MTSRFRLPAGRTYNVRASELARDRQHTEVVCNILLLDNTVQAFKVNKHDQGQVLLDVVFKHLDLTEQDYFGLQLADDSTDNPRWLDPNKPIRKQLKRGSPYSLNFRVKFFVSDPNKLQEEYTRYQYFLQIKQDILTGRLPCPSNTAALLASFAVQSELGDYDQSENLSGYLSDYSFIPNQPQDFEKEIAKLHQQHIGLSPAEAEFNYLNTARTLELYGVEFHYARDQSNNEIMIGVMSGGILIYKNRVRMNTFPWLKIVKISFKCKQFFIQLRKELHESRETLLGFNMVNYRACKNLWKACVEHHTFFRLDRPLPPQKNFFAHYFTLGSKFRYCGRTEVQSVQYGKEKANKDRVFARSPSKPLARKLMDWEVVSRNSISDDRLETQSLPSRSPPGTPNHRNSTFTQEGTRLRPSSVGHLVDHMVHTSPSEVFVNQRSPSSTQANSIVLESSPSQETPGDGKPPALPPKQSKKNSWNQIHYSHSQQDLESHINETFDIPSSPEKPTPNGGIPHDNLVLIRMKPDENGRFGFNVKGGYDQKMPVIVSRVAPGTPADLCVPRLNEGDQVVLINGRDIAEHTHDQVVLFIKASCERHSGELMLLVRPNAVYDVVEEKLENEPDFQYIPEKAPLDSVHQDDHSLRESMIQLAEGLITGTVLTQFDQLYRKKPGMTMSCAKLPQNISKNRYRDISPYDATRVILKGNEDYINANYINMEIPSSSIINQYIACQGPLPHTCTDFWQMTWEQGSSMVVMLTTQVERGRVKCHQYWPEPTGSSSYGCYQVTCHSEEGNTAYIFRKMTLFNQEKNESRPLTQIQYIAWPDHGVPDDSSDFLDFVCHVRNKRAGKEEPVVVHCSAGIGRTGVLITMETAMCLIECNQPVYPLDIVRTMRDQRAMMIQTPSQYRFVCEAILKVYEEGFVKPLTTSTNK
Briefly: Inhibitory activity against Protein tyrosine phosphatase PTPmeg-1 at 380 uM. The essentials:
(§1)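 Percent inhibition was measured at the single inhibitor concentration given in the line, using the FDP fluorogenic substrate at about each enzyme's KM. For CDC25a, flag-tagged protein was made in Sf9 cells (moi 5, 27 °C, 72 h) and purified on anti-flag resin to over 80% purity.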

Test [2] has as its target T1, Tyrosine-protein phosphatase non-receptor type 4 (Homo sapiens). Description: Inhibitory activity against Protein tyrosine phosphatase PTPmeg-1 at 500 uM. The procedure, abridged:
as §1

Test [3] has as its target T2, M-phase inducer phosphatase 1 (Homo sapiens) (UniProt P30304).
T2 sequence (whole entry): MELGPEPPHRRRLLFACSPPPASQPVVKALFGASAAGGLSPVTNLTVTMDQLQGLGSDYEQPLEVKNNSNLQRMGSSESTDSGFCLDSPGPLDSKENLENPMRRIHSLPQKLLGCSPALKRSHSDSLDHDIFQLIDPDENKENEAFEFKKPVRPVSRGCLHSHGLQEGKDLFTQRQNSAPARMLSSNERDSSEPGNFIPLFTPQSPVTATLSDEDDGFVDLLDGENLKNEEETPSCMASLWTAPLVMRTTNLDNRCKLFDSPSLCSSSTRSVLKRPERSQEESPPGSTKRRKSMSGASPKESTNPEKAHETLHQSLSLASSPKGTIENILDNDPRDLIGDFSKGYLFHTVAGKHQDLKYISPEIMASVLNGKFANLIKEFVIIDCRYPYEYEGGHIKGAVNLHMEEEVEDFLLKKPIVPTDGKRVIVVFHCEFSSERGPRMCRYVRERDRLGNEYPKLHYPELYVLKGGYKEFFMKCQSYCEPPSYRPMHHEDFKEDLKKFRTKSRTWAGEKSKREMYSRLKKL
Description: Inhibitory activity against Protein tyrosine phosphatase cell division cycle 25A at 250 uM.

The target in test [4] is T1, Tyrosine-protein phosphatase non-receptor type 4 (Homo sapiens). Description: Inhibitory activity against Protein tyrosine phosphatase PTPmeg-1 at 250 uM. The procedure, abridged:
as §1

Test [5] has as its target T2, M-phase inducer phosphatase 1 (Homo sapiens). Description: Inhibitory activity against Protein tyrosine phosphatase cell division cycle 25A at 250 uM. The procedure, abridged:
as §1

As a reminder, the inhibition is the change of the read-out against control, counted positive when it falls. Read a low inhibition as a weak effect. In test [1], `O=P(O)(O)C(F)(F)c1ccc(COc2cccc(OCc3ccc(C(F)(F)P(=O)(O)O)cc3)c2)cc1` gave an inhibition of 30%.

With `O=P(O)(O)C(F)(F)c1ccc(COc2ccccc2OCc2ccc(C(F)(F)P(=O)(O)O)cc2)cc1`, the inhibition in test [2] was 30%.

Take `O=P(O)(O)C(F)(F)c1ccc(CCCCc2ccc(C(F)(F)P(=O)(O)O)cc2)cc1`: the inhibition worked out at 16% in test [3] and 9% in test [4].

Take `O=P(O)(O)C(F)(F)c1ccc(COCCOCc2ccc(C(F)(F)P(=O)(O)O)cc2)cc1`: the inhibition in test [4] was 2%; in test [5], 13%.
